# Assay results: ChEMBL document CHEMBL1125418, “Antimycobacterial activity of a series of pyrazinoic acid esters” (1992)
# How the values were obtained:
# Mycobacterium kansasii [1] = test: In vitro activity against Mycobacterium strain SCH (Mycobacterium kansasii); assay type: functional
# Outline: (§1)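 Agar dilution MIC against pyrazinamide-resistant clinical isolates on Middlebrook 7H10 agar with 10% OADC at pH 5.8 or pH 6.6. Serial 2-fold dilutions span 200–3.12 µg/mL in compartmented plates made 24–48 h ahead and stored at 4 °C. Each isolate has a drug-free control. Plates were incubated at 37 °C for 4 weeks. MIC is the lowest concentration giving 99% (2 log) growth inhibition.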
# [2] = system: Mycobacterium tuberculosis; test: In vitro inhibitory activity against Mycobacterium strain WOO (Mycobacterium tuberculosis)
# [3] = system: Mycobacterium tuberculosis; test: In vitro inhibitory activity against Mycobacterium tuberculosis (strain type-ATCC 35828) at pH 5.8; assay type: functional
# Outline: (§2)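 Middlebrook 7H10 agar plus 10% OADC at pH 5.8 in compartmented plates, with serial twofold dilutions from 200 to 3.12 µg/mL. Plates were prepared 24–48 h before use and stored at 4 °C. A drug-free compartment was included per isolate. Incubation was 37 °C for 4 weeks. MIC was the lowest level producing 99% (2 log) inhibition of growth.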
# [4] = system: Mycobacterium tuberculosis; test: In vitro inhibitory activity against Mycobacterium strain DUB (Mycobacterium tuberculosis)
# [5] = system: Mycobacterium tuberculosis; test: In vitro inhibitory activity against Mycobacterium strain MCQ (Mycobacterium tuberculosis)
# Mycobacterium kansasii [6] = test: In vitro activity against Mycobacterium strain SWK (Mycobacterium kansasii); assay type: functional; outline: as §1
# [7] = system: Mycobacterium tuberculosis; test: In vitro activity against Mycobacterium strains on DOL (Mycobacterium tuberculosis)
# [8] = system: Mycobacterium tuberculosis; test: In vitro inhibitory activity against Mycobacterium strain BUR (Mycobacterium tuberculosis)
# [9] = system: Mycobacterium tuberculosis; test: In vitro inhibitory activity against Mycobacterium tuberculosis (strain type-H37Rv) at pH 5.8; assay type: functional; outline: as §2
# Mycobacterium kansasii [10] = test: In vitro activity inhibitory against Mycobacterium. kansasii (strain type-SWK) at pH 5.8; assay type: functional
# Outline: (§3)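 Pyrazinamide-resistant isolate SWK tested on Middlebrook 7H10 agar plus 10% OADC adjusted to pH 5.8. Compartmented plates hold 2-fold dilutions from 200 to 3.12 µg/mL, prepared 24–48 h before use and kept at 4 °C, with a drug-free compartment. Incubation was 37 °C for 4 weeks. MIC is the lowest level causing 99% (2 log) growth inhibition.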
# [11] = system: Mycobacterium tuberculosis; test: In vitro activity against Mycobacterium strain ATCC 35828 (Mycobacterium tuberculosis); assay type: functional
# Outline: (§4)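 Agar dilution in compartmented plates of Middlebrook 7H10 agar with 10% OADC, adjusted to pH 5.8 or pH 6.6. Twofold compound dilutions spanned 200–3.12 µg/mL. Plates were made 24–48 h ahead and held at 4 °C. MIC (µg/mL) was the lowest concentration giving 99% (2 log) growth inhibition.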
# [12] = system: Mycobacterium tuberculosis; test: In vitro inhibitory activity against Mycobacterium strain LEL (Mycobacterium tuberculosis); assay type: functional; outline: as §4
# [13] = system: Mycobacterium tuberculosis; test: In vitro activity against Mycobacterium strains on SMA (Mycobacterium tuberculosis)
# [14] = system: Mycobacterium tuberculosis; test: (§5) In vitro inhibitory activity against Mycobacterium tuberculosis (strain type-BUR) at pH 5.8
# [15] = system: Mycobacterium tuberculosis; test: In vitro inhibitory activity against Mycobacterium strains on BAK (Mycobacterium tuberculosis)
# [16] = system: Mycobacterium tuberculosis; test: In vitro inhibitory activity against Mycobacterium strain ING (Mycobacterium tuberculosis); assay type: functional; outline: as §4
# [17] = system: Mycobacterium tuberculosis; test: (§6) In vitro activity against Mycobacterium strain DOU (Mycobacterium tuberculosis)
# [18] = system: Mycobacterium tuberculosis; test: In vitro inhibitory activity against Mycobacterium tuberculosis (strain type-BUR) at pH 6.6; assay type: functional
# Outline: (§7)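 Twofold serial dilutions (200–3.12 µg/mL) in 7H10 agar with 10% OADC enrichment at pH 6.6, in compartmented plates. Plates were stored at 4 °C and used within 24–48 h. A no-drug compartment served as control for each isolate. Plates were incubated for 4 weeks at 37 °C. MIC was the lowest concentration giving 99% (2 log) growth inhibition.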
# [19] = system: Mycobacterium tuberculosis; test: In vitro inhibitory activity against Mycobacterium strain GLA (Mycobacterium tuberculosis); assay type: functional; outline: as §4
# [20] = system: Mycobacterium tuberculosis; test: In vitro inhibitory activity against Mycobacterium tuberculosis (strain type-ATCC 35828)at pH 6.6; assay type: functional; outline: as §7
# [21] = system: Mycobacterium tuberculosis; test: In vitro inhibitory activity against Mycobacterium tuberculosis (strain type-H37Rv) at pH 6.6; assay type: functional
# Mycobacterium kansasii [22] = test: In vitro inhibitory activity inhibitory against Mycobacterium. kansasii (strain type-SWK) at pH 6.6; assay type: functional
# Outline: (§8)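 MIC for pyrazinamide-resistant isolate SWK by agar dilution in Middlebrook 7H10 with 10% OADC at pH 6.6. Serial 2-fold dilutions run 200–3.12 µg/mL in compartmented plates prepared 24–48 h in advance and stored at 4 °C. A drug-free control is included. Plates were held at 37 °C for 4 weeks. The endpoint is 99% (2 log) inhibition of growth.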
# [23] = system: Mycobacterium tuberculosis; test: In vitro activity against Mycobacterium. tuberculosis (strain type-ATCC 35828)at pH 5.8; assay type: functional; outline: as §2
# [24] = system: Mycobacterium tuberculosis; test: In vitro activity against Mycobacterium. tuberculosis (strain type-BUR)at pH 5.8; assay type: functional; conditions: Mycobacterium tuberculosis; read-out: MIC
# [25] = system: Mycobacterium tuberculosis; test: In vitro activity against Mycobacterium. tuberculosis (strain type-ATCC 35828)at pH 6.6; assay type: functional; outline: as §7
# [26] = system: Mycobacterium tuberculosis; test: In vitro activity against Mycobacterium. tuberculosis (strain type-BUR)at pH 6.6; assay type: functional; outline: as §7
# Mycobacterium kansasii [27] = test: In vitro activity against Mycobacterium. kansasii (strain type-SWK).at pH 6.6; assay type: functional; outline: as §8
# Mycobacterium kansasii [28] = test: In vitro inhibitory activity against Mycobacterium kansasii (strain type-SWK) at pH 6.6; assay type: functional; outline: as §8
# [29] = system: Mycobacterium tuberculosis; test: In vitro inhibitory activity against Mycobacterium tuberculosis (strain type-ATCC 35828) at pH 6.6; assay type: functional; outline: as §7
# [30] = system: Mycobacterium tuberculosis; test: as §5; assay type: functional; outline: as §2
# Mycobacterium kansasii [31] = test: In vitro inhibitory activity against Mycobacterium kansasii (strain type-SWK) at pH 5.8; assay type: functional; outline: as §3
# [32] = system: Mycobacterium tuberculosis; test: In vitro activity against Mycobacterium strain CES (Mycobacterium tuberculosis); assay type: functional; outline: as §4
# Mycobacterium kansasii [33] = test: In vitro activity against Mycobacterium. kansasii (strain type-SWK).at pH 5.8; assay type: functional; outline: as §3
# [34] = system: Mycobacterium tuberculosis; test: as §6; assay type: functional; outline: as §4
# [35] = system: Mycobacterium tuberculosis; test: In vitro activity against Mycobacterium strain ING (Mycobacterium tuberculosis); assay type: functional; outline: as §4
# [36] = system: Mycobacterium tuberculosis; test: In vitro activity against Mycobacterium strain BAK (Mycobacterium tuberculosis); assay type: functional; conditions: Mycobacterium tuberculosis; read-out: MIC
# [37] = system: Mycobacterium tuberculosis; test: In vitro activity against Mycobacterium strain BUR (Mycobacterium tuberculosis); assay type: functional; outline: as §4
# [38] = system: Mycobacterium tuberculosis; test: In vitro activity against Mycobacterium strain LEL (Mycobacterium tuberculosis); assay type: functional; conditions: Mycobacterium tuberculosis; read-out: MIC
# [39] = system: Mycobacterium tuberculosis; test: In vitro activity against Mycobacterium strain DOL (Mycobacterium tuberculosis); assay type: functional; conditions: Mycobacterium tuberculosis; read-out: MIC
# [40] = system: Mycobacterium tuberculosis; test: In vitro activity against Mycobacterium strain DUB (Mycobacterium tuberculosis); assay type: functional; conditions: Mycobacterium tuberculosis; read-out: MIC
# [41] = system: Mycobacterium tuberculosis; test: In vitro activity against Mycobacterium. tuberculosis (strain type-H37Rv) at pH 5.8; assay type: functional; conditions: Mycobacterium tuberculosis; read-out: MIC
# [42] = system: Mycobacterium tuberculosis; test: In vitro activity against Mycobacterium. tuberculosis (strain type-H37Rv) at pH 6.6; assay type: functional
# [43] = system: Mycobacterium tuberculosis; test: In vitro activity against Mycobacterium strain GLA (Mycobacterium tuberculosis); assay type: functional
# [44] = system: Mycobacterium tuberculosis; test: In vitro activity against Mycobacterium strain MCQ (Mycobacterium tuberculosis); assay type: functional; outline: as §4
# [45] = system: Mycobacterium tuberculosis; test: In vitro activity against Mycobacterium strain SMA (Mycobacterium tuberculosis); assay type: functional; conditions: Mycobacterium tuberculosis; read-out: MIC
structure (smiles),measurement,setting,value
NC(=O)c1cnccn1 [PYRAZINAMIDE],MIC,Mycobacterium kansasii [1],> 200 µg/mL
same,MIC,[2],50 µg/mL
same,MIC,[3],> 200 µg/mL
same,MIC,[4],50 µg/mL
same,MIC,[5],25 µg/mL
same,MIC,Mycobacterium kansasii [6],> 200 µg/mL
same,MIC,[7],25 µg/mL
same,MIC,[8],25 µg/mL
same,MIC,[9],12.5 µg/mL
same,MIC,Mycobacterium kansasii [10],> 200 µg/mL
same,MIC,[11],> 200 µg/mL
same,MIC,[12],> 200 µg/mL
same,MIC,[13],50 µg/mL
same,MIC,[14],25 µg/mL
same,MIC,[15],50 µg/mL
same,MIC,[16],12.5 µg/mL
same,MIC,[17],25 µg/mL
same,MIC,[18],200 µg/mL
same,MIC,[19],12.5 µg/mL
same,MIC,[20],> 200 µg/mL
same,MIC,[21],>200 µg/mL
same,MIC,Mycobacterium kansasii [22],> 200 µg/mL
O=C(OC(C(F)(F)F)C(F)(F)F)c1cnccn1,MIC,[23],200 µg/mL
same,MIC,[24],100 µg/mL
O=C(OCCBr)c1cnccn1,MIC,[25],> 200 µg/mL
same,MIC,[26],> 200 µg/mL
same,MIC,Mycobacterium kansasii [27],> 200 µg/mL
O=C(O)c1cnccn1 [PYRAZINOIC ACID],MIC,[3],100 µg/mL
same,MIC,Mycobacterium kansasii [28],> 200 µg/mL
same,MIC,[9],50 µg/mL
same,MIC,[29],> 200 µg/mL
same,MIC,[30],50 µg/mL
same,MIC,[18],> 200 µg/mL
same,MIC,Mycobacterium kansasii [31],> 200 µg/mL
same,MIC,"[21]; Mycobacterium tuberculosis, read-out: MIC",200 µg/mL
CCCOC(=O)c1cnccn1,MIC,Mycobacterium kansasii [1],12.5 µg/mL
same,MIC,[32],< 3.12 µg/mL
same,MIC,Mycobacterium kansasii [33],< 3.12 µg/mL
same,MIC,Mycobacterium kansasii [6],6.25 µg/mL
same,MIC,[34],< 3.12 µg/mL
same,MIC,[35],< 3.12 µg/mL
same,MIC,[36],< 3.12 µg/mL
same,MIC,[37],< 3.12 µg/mL
same,MIC,[11],6.25 µg/mL
same,MIC,[38],6.25 µg/mL
same,MIC,[25],25 µg/mL
same,MIC,[39],< 3.12 µg/mL
same,MIC,[23],6.25 µg/mL
same,MIC,[40],< 3.12 µg/mL
same,MIC,[41],< 3.12 µg/mL
same,MIC,[42],25 µg/mL
same,MIC,[43],6.25 µg/mL
same,MIC,[44],< 3.12 µg/mL
same,MIC,[24],< 3.12 µg/mL
same,MIC,[45],< 3.12 µg/mL
same,MIC,Mycobacterium kansasii [27],12.5 µg/mL
O=C(Oc1ccc(-c2ccccc2)cc1)c1cnccn1,MIC,Mycobacterium kansasii [33],25 µg/mL
same,MIC,[25],100 µg/mL
same,MIC,[23],25 µg/mL
same,MIC,[41],6.25 µg/mL
same,MIC,[26],50 µg/mL
same,MIC,Mycobacterium kansasii [27],100 µg/mL
